Data as given in PubChem BioAssay AID1753 (Vanderbilt High Throughput Screening Facility, 2009).
Inconclusive results are not listed. Activity calls are given as the source filed them.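 The calls were made as follows: active = a converged dose-response curve, firm or less certain, in at least 2 of 3 replicates; inactive = the rest, inconclusive results apart.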

Tested on: native HEK293 thallium flux, FluoZin2 fluorescence, ouabain
Assay: parental HEK Tl+ uptake potency, primary conditions – HEK cells, counterscreen, counter-screen for KCC2 modulator project, dose response (AID 1753)
Method in brief: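 Detection: kinetic FluoZin2 fluorescence (dye loaded at 0.5 µM), 1 Hz reads / Material: untransfected HEK cells, thallium flux / Schedule: 10–20 s post-thallium window / Probe or stimulus: thallium stimulus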

SMILES | EC50
Cn1nnnc1SCCNCc1ccncc1 | 21 nM (inactive)
NC(=S)N=Nc1c(O)n(Cc2ccccc2)c2ccccc12 | 124 nM (inactive)
CCOc1cccc(C(=O)NC(=S)Nc2cccc(C)c2)c1 | 7280 nM
NC(=S)N=Nc1c(O)n(Cc2ccc(F)cc2)c2ccccc12 | 2250 nM
COc1ccc(-c2nnc(-c3ccc(OCC(C)C)cc3)o2)cc1 | 777 nM (inactive)
COC(=O)c1sccc1NC(=S)OC | 1800 nM
COc1ccc(Cn2c(=S)[nH]c3ccccc32)cc1 | 436 nM
Cc1nn(-c2ccccc2)c2sc(C(=O)N(Cc3ccco3)C(C)C(=O)NC(C)(C)C)cc12 (stereo not drawn) | 10400 nM (inactive)
Cc1ccc(-c2n[nH]c(=S)n2/N=C/C=C\c2ccccc2[N+](=O)[O-])cc1 | 1470 nM
COC(=O)[C@@H](NC(=O)O[C@@H]1C(=O)c2ccc(OC)cc2O[C@H]1c1cccc(C(F)(F)F)c1)C(C)C | 1680 nM
O=C(NC(=S)Nc1cccc2cccnc12)c1cccs1 | 114 nM (inactive)
CCOc1[nH]n(-c2ccccc2)c(=O)c1C=Nc1ccc(F)cc1F | 1430 nM
CC(C)c1ccc(OCC(=O)NNC(=O)c2cnccn2)cc1 | 12200 nM (inactive)
CC(=O)c1cccc(NC(=S)NC(=O)c2ccc(C)cc2)c1 | 888 nM
O=C(NC(=S)Nc1ccc2c(c1)OCO2)c1ccc(Cl)cc1 | 75.7 nM (inactive)
CCCC(=O)OCC[N+](C)(C)C | 8.1 nM (inactive)
COc1ccc(N2C(=S)N=C(Nc3cccc(C)c3)C23CCCCC3)cc1 | 1920 nM
Cc1onc(-c2ccccc2Cl)c1C(=O)NC(=S)Nc1ccc(C(C)C)cc1 | 178 nM
